Bioassay records (PubChem BioAssay)
In the library only some 1.8% were active in any assay of this set; here they are far more common.
LYP act: LYP phosphatase activators, primary screen, biochemical, DiFMUP fluorescence, 2 µM. activation, % at 2 µM. recombinant LYP; 0 = plate median, 100 = signal doubled. Tyrosine-protein phosphatase non-receptor type 22 (Homo sapiens), Q9Y2R2. 96,000 tested, 0.11% active;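 active means activation at 2 µM above a set limit, the mean plus 5 SD, cut at about 37% in these data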
HIV Rev-RRE inh: HIV-1 Rev-RRE binding inhibitors, primary screen, biochemical, FRET, protein-RNA interaction; inhibition, % at 8 µM; P05866; Rev peptide-RRE RNA binding; 97,000 tested, 0.79% active; AID 704, 2007;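 active means inhibition above the screen-wide mean plus 3 SD, cut at about 35% in these data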;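 further: 0% = median DMSO wells and 100% = median Neomycin B control wells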
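Test system: Cy5-tagged RRE RNA duplex with fluorescein-tagged Rev peptide; Probe or stimulus: labelled Rev peptide; Schedule: 5 min preincubation and 15 min binding, 25 °C; Signal: FRET fluorescence readout; Evaluation: % inhibition from 671/540 nm acceptor-to-donor ratio, scaled between controls; Control set: DMSO and neomycin B.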
LYP inh 2: PTPN22 phosphatase inhibitors, primary screen, biochemical, DiFMUP fluorescence, 2 µM. Tyrosine-protein phosphatase non-receptor type 22 (Homo sapiens), Q9Y2R2. recombinant LYP catalytic domain. inhibition, % at 2 µM. 96,000 tested, 0.21% active;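 active means inhibition at 2 µM at or above a set limit, the screen mean plus 3 SD, cut at about 24% in these data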;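 further: 0% = DMSO with enzyme and 100% = enzyme fully blocked by orthovanadate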
PTK2B oligo ant: antagonists of Pyk2 self-association, primary screen, Q293 cells, FERM NanoBiT luminescence, HTS. Protein-tyrosine kinase 2-beta (Homo sapiens), Q14289. stronger effect = lower value. z-score (the deposit names both 25 µM and 10 µM). 99,000 tested, 0.83% active;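 active means Z-score of -3 or lower, scaled per plate to the spread of control and sample wells; inactive means z-score above -3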;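 further: negative z-score means lost luminescence so less FERM oligomerization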
Target sequence (Q14289 whole entry, looked up): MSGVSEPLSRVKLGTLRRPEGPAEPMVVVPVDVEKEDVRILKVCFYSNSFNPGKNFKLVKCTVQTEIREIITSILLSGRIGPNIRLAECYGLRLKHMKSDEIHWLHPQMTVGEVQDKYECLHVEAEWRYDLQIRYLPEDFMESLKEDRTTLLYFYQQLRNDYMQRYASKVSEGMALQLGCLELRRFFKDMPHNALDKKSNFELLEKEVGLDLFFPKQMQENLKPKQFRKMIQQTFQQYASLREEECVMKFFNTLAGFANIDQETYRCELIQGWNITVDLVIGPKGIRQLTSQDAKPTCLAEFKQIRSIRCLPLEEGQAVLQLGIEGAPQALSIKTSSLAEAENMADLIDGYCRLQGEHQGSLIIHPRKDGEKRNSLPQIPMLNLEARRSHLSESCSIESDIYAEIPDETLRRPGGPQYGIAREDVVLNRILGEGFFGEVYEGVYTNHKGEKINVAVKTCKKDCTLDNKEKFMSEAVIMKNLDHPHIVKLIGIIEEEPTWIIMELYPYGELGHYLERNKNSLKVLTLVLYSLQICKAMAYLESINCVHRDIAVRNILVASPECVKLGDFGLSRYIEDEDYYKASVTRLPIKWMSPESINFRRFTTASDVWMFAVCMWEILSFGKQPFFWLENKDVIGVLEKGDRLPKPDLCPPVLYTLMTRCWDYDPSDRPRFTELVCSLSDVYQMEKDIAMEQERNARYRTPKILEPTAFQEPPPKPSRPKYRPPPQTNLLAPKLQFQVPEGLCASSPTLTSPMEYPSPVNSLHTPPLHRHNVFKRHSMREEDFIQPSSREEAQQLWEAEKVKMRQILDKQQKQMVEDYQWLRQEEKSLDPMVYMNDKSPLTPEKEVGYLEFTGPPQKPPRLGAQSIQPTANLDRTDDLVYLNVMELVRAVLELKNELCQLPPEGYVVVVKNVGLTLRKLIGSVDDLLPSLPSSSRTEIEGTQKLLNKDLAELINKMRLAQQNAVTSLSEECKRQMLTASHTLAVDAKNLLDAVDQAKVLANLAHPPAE
The depositor's hits bear a star; / = not tested or not shown; [ ] = another dose, or the depositor's remark.

SMILES | LYP act | HIV Rev-RRE inh | LYP inh 2 | PTK2B oligo ant
COC(=O)C1=C(C)N=c2s/c(=C/c3ccoc3)c(=O)n2C1c1ccccc1 (configuration not stated) | -2.7 | 50.7* | -1.4 | -0.49
Cc1cc(C)cc(-n2c3nc4ccccc4nc3c3c(=O)n(Cc4ccco4)cnc32)c1 | -35.8 | 1.5 | 38.0* | 0.2
CCOC(=O)N1CCN(C(=O)c2ccc3c(SCC(=O)O)c4c(nc3c2)CCC4)CC1 | 0.5 | 3.7 | -0.5 | /
COc1ccccc1-c1nnc(NC(=O)c2ccc(S(=O)(=O)N(C)C)cc2)o1 | -6.5 | 6.5 | 6.1 | -1.19
O=C1CC(/C=C/c2ccco2)=Nc2ccccc2N1 | 16.8 | 40.6* | -17.3 | -0.26
CN1CC(c2ccc(Cl)c(Cl)c2)[C@@]2(COc3ccccc3C2=O)[C@@]12C(=O)Nc1ccccc12 (some centres not stated) | / | 2.1 | / | -3.39*
Cc1cc(C(=O)CSc2nnc(-c3ccccc3)n2-c2ccccc2)c(C)n1-c1ncn[nH]1 | -5.4 | 2.3 | 5.8 | -3.16*
Cc1nn(-c2ccccc2)c(Cl)c1/C=C1\N=C(c2ccccc2)OC1=O | 0.0 | 7.8 | -0.1 | /
Cn1cccc1/C=C1\CCC/C(=C\c2cccn2C)C1=O | 9.2 | 136.4*[fluorescence artefact?] | -8.9 | 0.9
CCOc1ccc(CCNC(=O)CN2CCN(Cc3ccccc3C)C2=O)cc1OCC | / | / | / | 1.74
N#CCCn1cc(/C=N/O)c(-c2ccc(-c3ccccc3)cc2)n1 | -9.4 | 7.1 | 6.6 | -4.08*
CN(Cc1ccccc1)S(=O)(=O)c1ccc(Cl)c(C(=O)NCc2ccc3c(c2)OCO3)c1 | / | / | / | -0.35
Cc1cc(C(=O)CSc2nnc(-c3ccncc3)n2-c2ccccc2)c(C)n1C | -6.0 | 13.4 | 3.0 | -0.28
CCOC(=O)Cn1c(=O)c2c(nc3n2CCCCN3c2ccc(C)cc2)n(C)c1=O | -8.9 | 7.9 | 9.4 | 0.4
Cc1cc(-c2csc(N)n2)c(C)n1CCC(C)C | -28.6 | 16.7 | 28.2* | 0.31
Cc1sc2ncnc(NCC(c3ccco3)N3CCCC3)c2c1C (configuration not stated) | -12.5 | 8.2 | 15.5 | 0.44
O=C(c1cc(C2CC2)nc2ccc(Br)cc12)N1N=C(C(F)F)CC1(O)C(F)F (configuration not stated) | 4.3 | 14.9 | -4.9 | -3.32*
N#CC1(C#N)CC(C=O)=C(N)C1(C#N)CC(=O)c1ccc(F)cc1 (configuration not stated) | -14.7 | 84.0*[fluorescence artefact?] | 17.9 | 0.44
OCCCc1nc2n(n1)C(c1cccs1)C=C(c1ccccc1)N2 (configuration not stated) | 0.8 | 136.7*[fluorescence artefact?] | -1.5 | /
CN(C(=O)c1cnc(N2CCN(c3ncccn3)CC2)c2ccccc12)c1ccc(Cl)cc1 | -4.3 | 5.9 | 3.6 | -2.6
CC(=Nc1ccc(O)cc1)c1sc2ccccc2c1O | -6.6 | 42.4* | 5.8 | -1.05
O=C1c2ccccc2-c2onc3ccc(Oc4ccccc4)c1c23 | -7.6 | 64.3* | 9.1 | -1.56
CCOc1ccc(NC(=O)C(C)Oc2ccccc2C(=O)Nc2ccc(C)c(Cl)c2)cc1 (configuration not stated) | 8.4 | 14.8 | -4.0 | -0.53
CCOC(=O)Cc1csc(NC(=O)c2ccc(NC(C)=O)cc2)n1 | 3.0 | 3.5 | -3.3 | 1.43
COc1ccc(C(=O)NCC(=O)OCC(=O)c2ccc3c(c2)OCCO3)cc1 | 3.3 | 3.5 | -3.3 | 1.01
SMILES | LYP act | HIV Rev-RRE inh | LYP inh 2 | PTK2B oligo ant
CCNC(=S)NNC(=O)c1ccccc1OC(F)F | -0.6 | 10.9 | -3.6 | -0.78
Cc1oc2cc(O)cc(C)c2c(=O)c1-c1cnn(-c2ccccc2)c1 | -10.0 | 1.6 | 7.2 | -3.78*
O=C1c2ccccc2-c2cccc(NS(=O)(=O)c3ccc(C(F)(F)F)cc3)c21 | -8.2 | 100.4*[fluorescence artefact?] | 9.6 | -1.38
CCCc1ccc(Oc2c(-c3ccc(O)c(C)c3O)n[nH]c2C)cc1 | / | / | / | -1.11
Oc1ccc2ccccc2c1C=NC12CN3CCN(CN(C3)C1)C2 | -10.0 | 6.6 | 7.9 | -0.45
O=S1(=O)CC(O)C(N2CCCCC2)C1 (configuration not stated) | 2.0 | 3.5 | -3.9 | 0.24
CNc1nnc(-c2cc3cc(Cl)ccc3oc2=O)s1 | -1.5 | 79.4* | 3.6 | 0.16
Cc1ccc(NC(=O)Cn2c(/C=C/c3ccccc3)nc3ccccc32)cc1C | -13.3 | -4.3 | 16.2 | -3.84*
CCc1nnc(NC(=O)c2sc3nc4cc(C)ccc4cc3c2N)s1 | -2.3 | 87.9*[fluorescence artefact?] | 5.5 | 1.6
Cc1ccc(C(=O)C2CCN(CC(=O)Nc3nc(C)cs3)CC2)cc1 | 4.1 | 2.9 | -1.9 | 0.76
CCn1c(C)cc(/C=C2\SC(=O)N(CC(=O)Nc3ccc(C)c(C)c3)C2=O)c1C | -1.6 | 3.6 | 4.0 | -0.35
O=C(Nc1ccc(N2CCCCC2)c(Cl)c1)c1ccc2c(c1)OCCO2 | -34.3 | 17.0 | 35.7* | -1.7
O=C1NC(=S)N/C1=C/c1ccc(-c2c(Br)cc([N+](=O)[O-])cc2Br)o1 | -13.7 | 38.0* | 16.9 | /
COCCn1nnnc1C(c1cccs1)N1CCN(c2nc3ccccc3s2)CC1 (configuration not stated) | -1.1 | 6.1 | -1.4 | -3.39*
COCCn1nnnc1C(c1cccs1)N1CCN(c2cc(C)ccc2C)CC1 (configuration not stated) | -8.8 | 1.7 | 5.9 | -1.67
O=C(Nc1ccc(-c2nc3ccc(NC(=O)c4cccs4)cc3[nH]2)cc1)c1cccs1 | -31.5 | 1.2 | 28.8* | -0.48
COc1ccc(O)c(-c2[nH]ncc2C(=O)c2ccccc2)c1 | 2.0 | 9.9 | -4.2 | -3.49*
CS(=O)(=O)N1CCCC(C(=O)NCCCN2CCOCC2)C1 (configuration not stated) | -7.0 | 4.0 | 7.5 | 0.96
CCOC(=O)/C(C#N)=C1\C=CN(C)C(C)=N1 | 3.8 | 3.1 | 2.4 | -0.99
CCn1nnc(NC(=O)c2cccc(-c3cc4ccccc4oc3=O)c2)n1 | -4.5 | 10.2 | 1.5 | -1.74
CCCCCCCCOC(=O)c1ccc(N)cc1 | -3.5 | 21.3 | 4.1 | -3.3*
CCCN1CCCc2cc(CN)ccc21 | -2.6 | 46.3* | 0.6 | -0.02
Fc1ccc(Sc2cc(Cl)c(-c3ccccc3)nn2)cc1 | 2.7 | 10.5 | -0.2 | -3.49*
CC(C)CNC(=O)c1ccc(COc2ccc(Cl)cc2Cl)o1 | 5.0 | 11.5 | -2.8 | -0.14
CCOc1ccc(-n2nc3c(Cl)nnc(C)c3c2C)cc1 | / | / | / | 0.22
CCOC(=O)C1=C(C)NC(SCC(=O)OC)=C(C#N)C1c1ccc(C(=O)OC)cc1 (configuration not stated) | 15.0 | 10.1 | -15.3 | -0.48
COc1cc(-c2nc(-c3ccccc3)c(-c3cccs3)[nH]2)cc(OC)c1OC | -1.9 | 0.4 | 1.2 | -3.02*
CCOC(=O)Cc1csc(NC(=S)NC(=O)c2ccc(Cl)cc2)n1 | -23.3 | 4.3 | 25.5* | 1.2
